Compound activity from PubChem BioAssay.
DAT uptake mod: changed human dopamine transporter uptake under cocaine IC80 | LLC-PK1 hDAT cells, [14C]-dopamine uptake with cocaine IC80; actives deviate in either direction | B-score at 10 µM | 1.3% of 110,000 active | AID 449768;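 active means Z score or B-score, a plate-position-corrected score, falls beyond the plate's 99.7% confidence bounds, in either direction; inactive means both scores lie inside the 99.7% bounds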;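 further: scored against the spread of the other compound wells on the same plate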
WNV protease inh: inhibitors of West Nile virus NS2B-NS3 protease; z-score (test concentration not listed); P06935; 0.18% of 65,000 active; WNV NS2B-NS3 protease, fluorogenic substrate Ex360/Em465; active compounds read low; in the data active means z-score below about -3
D1 allo mod: allosteric modulators of human D1 dopamine receptor; P21728; AID 641; 5.9% of 58,000 active; B-score at 10 µM; HEK293 D1, CRE-luciferase, dopamine EC30 potentiation; actives deviate in either direction;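 active means luminescence count or its row- and column-corrected plate score outside the 99.7% band of the plate's sample wells, on either side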
Target sequence (P21728 whole entry, looked up): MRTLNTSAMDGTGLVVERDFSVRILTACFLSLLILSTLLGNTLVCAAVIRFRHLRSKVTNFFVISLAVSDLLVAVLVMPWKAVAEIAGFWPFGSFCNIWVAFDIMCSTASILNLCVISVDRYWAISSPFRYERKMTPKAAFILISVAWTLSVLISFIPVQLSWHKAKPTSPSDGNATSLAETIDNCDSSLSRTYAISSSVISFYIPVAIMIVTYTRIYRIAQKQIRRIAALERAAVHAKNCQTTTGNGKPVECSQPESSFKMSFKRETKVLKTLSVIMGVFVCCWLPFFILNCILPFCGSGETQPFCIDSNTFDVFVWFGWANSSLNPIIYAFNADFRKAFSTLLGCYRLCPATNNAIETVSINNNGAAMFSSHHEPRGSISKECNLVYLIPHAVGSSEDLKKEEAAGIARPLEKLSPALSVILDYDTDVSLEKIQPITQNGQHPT
AP complement: alternative pathway complement inhibition, orthogonal assay; Human serum alternative complement pathway, LPS-coated ELISA, C3 deposition; tested in compound mixtures; inhibition, % at 5 µM; 0.08% of 62,000 active;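 active means inhibition above 30% in each of the two pooled mixtures holding the compound, so the lower value exceeds 30%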;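 further: 0% = serum in Mg-EGTA without compound and 100% = EDTA serum blank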
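Medium: diluted human serum in Mg2+-EGTA GVB++. Assay system: human serum complement alternative pathway, C3 deposition onto LPS. Also added: Plate-bound LPS. Technique: Anti-C3 ELISA, OD 450 nm. Measure: percent inhibition. Incubation: 1 h at 37 °C. Dosing: 5 µM each compound, pools of ten, 50 µM per pool.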
An asterisk follows results filed as active; nt = no result shown. Many of the other results were omitted from the sample, so hits are more common in it than they were.

SMILES | DAT uptake mod | WNV protease inh | D1 allo mod | AP complement
Cc1nn(-c2ccccc2)c2sc(C(=O)OC3CCOC3=O)cc12 (stereo unspecified) | nt | -3.5* | 0.915 | 22.6
COc1ccc(CCN2C(=O)c3[nH]nc(-c4ccccc4O)c3C2c2cccc(O)c2)cc1OC (stereo unspecified) | 2.71* | -0.43 | nt | 7.3
O=C(CSc1nnc(C2CC2)n1Cc1ccccc1)N1CCN(S(=O)(=O)c2ccccc2)CC1 | -7.41* | 0.13 | 0.451 | 2.8
COc1ccccc1N1CCN(CCC(=O)Nc2ccc3c(c2)OCO3)CC1 | -0.777 | -0.09 | -2.18* | 24.9
Cn1ccnc1SCc1ccc([N+](=O)[O-])cc1 | 0.721 | nt | nt | nt
COC(=O)C1=C(C(=O)OC)[C@@H]2Nc3ccccc3[C@@]23C[C@@H](C(=O)OC)N(C(=O)NC2CCCCC2)C3=N1 | 0.518 | nt | nt | nt
N=c1c(C(=O)NC2CCCCC2)cc2c(=O)n3ccccc3nc2n1CCN1CCOCC1 | nt | -0.48 | 0.219 | 30.2
Cc1cc(Cl)c2c(c1)[C@]1(C(=O)N2)[C@@H]2C(=O)N(Cc3ccccc3)C(=O)[C@@H]2[C@@H]2CCCN21 | 0.283 | 0.18 | 0.0186 | 11.6
COCCn1c(N)c(NCc2ccccc2)c(=O)n(CC(=O)Nc2cc(C)ccc2C)c1=O | 2.02* | 0.91 | 0.681 | 14.2
COc1ccc(OCC(O)Cn2c(=N)n(CCN3CCCCC3)c3ccccc32)cc1 (stereo unspecified) | 1.15 | 1.57 | -0.83 | -11.0
O=C1CC(c2ccco2)CC(O)=C1C=Nc1cc(Cl)ccc1O (stereo unspecified) | -8.54* | -1.07 | nt | nt
CC(=O)Nc1c(C(=O)c2ccccc2)oc2ccccc12 | -1.28 | -1.21 | 6.01* | -2.4
COC(=O)c1ccc(CSc2nnc(Nc3ccc(OC)cc3)s2)o1 | -0.574 | nt | nt | nt
CCc1nnc(NC(=O)c2ccc(-c3cccc(C(F)(F)F)c3)o2)s1 | -7.61* | 0.55 | -0.707 | 0.1
N#Cc1nc(-c2ccccc2)oc1NCc1ccco1 | -2.47 | nt | nt | nt
CN1CCN(S(=O)(=O)c2ccc(-c3ccc(S(=O)(=O)N4CCN(C)CC4)cc3)cc2)CC1 | nt | -0.82 | -0.28 | -8.1
CCCCCc1c2c(cc(O)c1C(=O)O)OC(=O)c1c(cc(OC)cc1C(=O)CCCC)O2 | 5.3* | nt | nt | nt
O=C(Nc1ccccn1)C1CCN(S(=O)(=O)c2cccc3nonc23)CC1 | 0.908 | 1.36 | -0.0704 | 7.0
Oc1ccc(/C=C/c2cc(O)cc(O)c2)cc1 | 1.36 | 0.13 | -8.38* | -7.3
COc1cc(CCCN2C(=S)NC[C@@H]2c2ccccc2)cc(OC)c1OC | 0.778 | nt | nt | nt
Cc1cccc(CSc2nnc(-c3cccs3)n2Cc2ccco2)c1 | 2.19 | nt | nt | nt
Cc1cccc(OCC(=O)Nc2ccc(N3CCN(S(C)(=O)=O)CC3)cc2)c1C | 0.268 | 0.3 | -0.383 | 25.3
O=C(NC1(C(F)(F)F)NC(=O)N(C2CCCC2)C1=O)C1CC1 (stereo unspecified) | 0.032 | 0.5 | 0.256 | -10.0
CCOC(=O)c1sc(C)c(C(=O)NC2CCCCC2)c1N | -2.75* | nt | nt | nt
Cc1ccc(NC(=O)c2ccco2)cc1NC(=O)CSc1nnc(-c2cccs2)n1C | 1.03 | -0.92 | 0.924 | -1.1
SMILES | DAT uptake mod | WNV protease inh | D1 allo mod | AP complement
Cn1ccnc1SCc1cn2cc(Br)ccc2n1 | -8.74* | -0.16 | -4.67* | -1.4
CCOC(=O)CN1C(=O)N[C@@H](c2cccc(F)c2)C(C(=O)OC)=C1C | 0.0558 | nt | nt | nt
CCOc1ccc(NC(=O)c2cc3n(n2)C(C(F)(F)F)CC(c2ccco2)N3)cc1 (stereo unspecified) | -0.00986 | 0.61 | -7.48* | -11.5
COc1ccc(OC)c(C2Nc3nc4ccccc4n3C(C)=C2C(=O)Nc2ccc(C)cc2C)c1 (stereo unspecified) | 1.13 | nt | nt | nt
Cc1ccc(S(=O)(=O)c2c(COC(=O)c3ccc(Cl)cc3)c(-c3ccccc3)nn2C)cc1 | -1.24 | nt | nt | nt
COCCCn1c(SCc2cccc(C(F)(F)F)c2)nc2cc(OC)c(OC)cc2c1=N | 1.09 | nt | nt | nt
C/C(=N\N=C\c1ccccc1)c1nnn(-c2nonc2N)c1C | 0.938 | nt | nt | nt
COC(=O)C1=C(C(=O)OC)[C@@H]2N(Cc3ccccc3)c3ccccc3[C@@]23C[C@@H](C(=O)OC)N=C3N1 | 1.34 | nt | nt | nt
Cc1nc2c(c(=O)n1CC1CCCO1)c1nc3ccccc3nc1n2Cc1ccc2c(c1)OCO2 (stereo unspecified) | nt | -1.15 | nt | nt
Cc1ccc(/C=N/n2nnnc2N)cc1[N+](=O)[O-] | -8.87* | nt | nt | nt
COCCN1Cc2cccc(C(=O)Nc3ccc(S(=O)(=O)N4CCCCC4)cc3)c2C1=O | nt | -0.17 | 6.76* | 11.4
Cc1ccc(CNC(=O)C2CCC(CNc3c(N4CCOCC4)c(=O)c3=O)CC2)cc1 (stereo unspecified) | 1.12 | nt | nt | nt
Cc1cccc(-c2nc3ccccc3c3nncn23)c1 | 0.0702 | -0.92 | 14.5* | 11.6
CCOC(=O)N1CCN(C(=O)Cn2cc3c(n2)CCCC3)CC1 | -7.86* | -1.14 | -0.545 | 17.2
O=c1[nH]c2ccc(Cl)cc2c(-c2ccccc2)c1SC(=S)N1CCCCC1 | 3.42* | nt | nt | nt
O=C(NC1CCCC1)c1c[nH]c2ccc(F)cc2c1=O | 4.49* | -0.62 | 1.61 | 12.0
O=c1nc2n(c3ccccc13)Cc1ccccc1-2 | nt | -0.06 | -0.0385 | 20.2
COc1ccc(C2CC(=O)c3cnc(NC(=O)c4cccc(OC)c4)nc3C2)cc1 (stereo unspecified) | -0.242 | -1.04 | 0.00988 | 8.2
Cc1sc2nc3c4ccccc4c(NCc4ccco4)nn3c(=O)c2c1C | 0.999 | -3.26* | nt | 14.1
CCn1c(=O)c2c(nc(SCC(=O)NCC3CCCO3)n2C)n(C)c1=O (stereo unspecified) | -0.677 | -0.45 | 0.669 | 4.5
CC1CCN(CC(=O)Nc2cccc([N+](=O)[O-])c2)CC1 | -2.77* | nt | nt | nt
COCCNc1oc(-c2ccc(Cl)cc2)nc1C#N | 0.527 | 0.31 | 0.622 | nt
O=S(=O)(NCCSc1nnc(-c2ccco2)n1-c1ccccc1)c1ccccc1 | -0.0137 | -0.9 | 10.5* | -5.1
COc1ccccc1Cn1c(-c2ccco2)nc2nc3ccccc3nc21 | -0.0223 | 0.13 | 11.8* | 3.8
CC(=O)c1ccc(NC(=O)CCn2c(=O)oc3ccccc32)cc1 | -0.179 | -0.52 | -0.796 | 4.9
SMILES | DAT uptake mod | WNV protease inh | D1 allo mod | AP complement
COc1cc(-c2nnc3sc(Cc4ccc(Cl)cc4)nn23)cc(OC)c1OC | nt | -1.11 | 1.41 | 6.1
O=C1NC2(CCCC2)N=C1c1ccc(F)cc1 | -7.96* | nt | nt | nt
CCCCCn1c(=N)n(CC(O)COc2ccccc2OC)c2ccccc21 (stereo unspecified) | 2.48 | 0.17 | -5.83* | 14.3
CN(C)c1nc(SCc2ccccc2)nc(N2CCOCC2)n1 | 1.04 | nt | nt | nt
COc1ccc(CCNC(=O)C/C(C)=N/NC(=O)c2ccc(N)cc2)cc1OC | -3.07* | nt | nt | nt
CCN1CCN(c2ccc(NC(=O)COc3ccccc3Cl)cc2)CC1 | -0.384 | -0.11 | -4.95* | 14.8
Cc1n[nH]c(C)c1S(=O)(=O)Nc1ccc2c(c1)OCCO2 | -0.0987 | -0.53 | -4.18* | 14.9
CN(C)Cc1cc(CCNC(=O)c2ccc(Cl)cc2)ccc1O | -0.608 | 1.89 | -2.91* | 11.5
O=C(Nc1c(C(=O)O)[nH]c2ccccc12)NC1CCCCC1 | -2.06* | 0.08 | -0.509 | -1.1
Cc1cc(C)cc(OCC(=O)NNC(=O)CCC(=O)NCc2ccccc2)c1 | 0.636 | nt | nt | nt
COC(=O)CSc1nnc(SCc2ccc(OC)cc2)s1 | nt | -1.46 | -2.3* | 13.9
CCCCOc1cccc(NC(=O)CSc2nccn2C)c1 | 2.74* | -0.48 | 0.478 | 3.9
